The record followed here is PubChem BioAssay.

Calls of active or inactive are those of the source.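 Rule for the calls, unless noted: active = viability at or below 10% of carrier control in both of two separate runs; inconclusive = viability at or below 10% in only one of the two runs; inactive = the rest.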

A word on the inhibition: it is the change of the read-out against control, counted positive when it falls. Usually viability stands for a read-out of living cells in per cent, often relative to untreated cells.

Assay [1] concerns the target Pantothenate synthetase (Mycobacterium tuberculosis (strain ATCC 25618 / H37Rv)) (UniProt P9WIL5). The assay can be described thus: Recombinant Mtb pantothenate synthetase (PanC) inhibitors, coupled enzyme, confirmatory (AID 375; call rule not given here;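 note: 0% = full reaction with vehicle and 100% = no enzyme background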). To be noted: coupled enzyme assay; at 10 µM, stronger effect = higher value.
Assay [2] is described as follows: reducers of endogenous Her2 protein level, primary screen, SKBR3 breast tumor cells, AlphaScreen, ATP viability (AID 461;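 active = Her2 level under about 52% in both replicate screens, with viability over 70% of control, limit read from the data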;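 for Her2 level: lower value means less Her2 protein in the cells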;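 for viability: percent of carrier control wells set as 100% viability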). To be noted: 18-24 h, measured here: SKBR3 viability, ATP luminescence, at 10 µM.
Assay [3] has as its target Receptor tyrosine-protein kinase erbB-2 (Homo sapiens) (UniProt P04626). Described as above. The note with it: 18-24 h, at 10 µM, stronger effect = lower value.
Assay [4] can be described thus: SK-BR-3 cell growth inhibitors, pilot screen, 24 h, human (AID 572).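 Note: compound exposure lasted between 18 and 24 h rather than exactly 24 h; 100% = carrier-treated control wells.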 To be noted: SK-BR-3 viability, CellTiter-Glo luminescence, at 10 µM, stronger effect = lower value. (Cellular ATP, detected with luciferase, serves as a proxy for viable cell number.)
Assay [5] can be described thus: HUVEC growth inhibition – cell-based, human, primary screen (AID 575;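 active = viability at or below 30% in both replicate assays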;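 note: 100% = median of untreated cell wells with 0.1% DMSO on each plate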). To be noted: HUVEC proliferation, CellTiter-Glo luminescence, 72 h; at 10 µM; stronger effect = lower value. In a few lines:
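system = HUVEC primary cells | amount = 1250 cells/well | buffer or medium = supplemented EBM, 2% fetal bovine serum | dosing = single-point 10 µM, DMSO 0.1% final | times = 72 h compound incubation | detection = CTG luminescence | read-out = % viability relative to median vehicle-well signal on each plate | control set = vehicle and MePR control wells | format = collagen-coated 384-well format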

A short description of assay [6]: growth inhibitors of H69AR lung tumor, primary screen, human, duplicate replicates (AID 580;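 active = viability at or under a set limit in both replicates, limit being median viability minus 3 SD, cut at about 48% in these data, passing the limit was not always enough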;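 note: 100% = mean luminescence of untreated wells and 0% = no signal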). The note with it: H69AR lung tumor cells viability, ATP luminescence, 72 h; at 10 µM; stronger effect = lower value.
Assay [7] can be described thus: reversal of MRP1-mediated doxorubicin resistance, pilot screen, H69AR cells, doxorubicin co-treatment (AID 601;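 active = viability loss from added drug above about 55%, and viability with drug at most 40%, in both replicates, limit read from the data, passing the limit was not always enough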). The note with it: CellTiter-Glo, 72 h, at 10 µM; for differential viability (reversal): stronger effect = higher value.
Assay [8] in a line: 384-well plate pilot, post-Golgi transport modulator project, inhibition of yeast transport mutant growth (AID 636; in the data active = inhibition above about 31%). The note with it: absorbance 615 nm, about 18 h, stronger effect = higher value.
Assay [9] can be described thus: growth suppression of yeast trafficking mutant, preliminary HTS, modulators of trafficking downstream of Golgi apparatus project, 1536-format plate, OD 615 nm (AID 637; in the data active = inhibition above about 30%). The note with it: yeast transport mutant growth, absorbance 615 nm, 18 h; stronger effect = higher value.
Where [10] appears, read: H69AR cells + 2 uM doxorubicin, measured here: viability with 2 uM doxorubicin, stronger effect = lower value.
The mark [11] stands for this setting: H69AR cells, compound alone cytotoxicity.

Chain of Receptor tyrosine-protein kinase erbB-2 (Homo sapiens) (P04626 whole entry, looked up): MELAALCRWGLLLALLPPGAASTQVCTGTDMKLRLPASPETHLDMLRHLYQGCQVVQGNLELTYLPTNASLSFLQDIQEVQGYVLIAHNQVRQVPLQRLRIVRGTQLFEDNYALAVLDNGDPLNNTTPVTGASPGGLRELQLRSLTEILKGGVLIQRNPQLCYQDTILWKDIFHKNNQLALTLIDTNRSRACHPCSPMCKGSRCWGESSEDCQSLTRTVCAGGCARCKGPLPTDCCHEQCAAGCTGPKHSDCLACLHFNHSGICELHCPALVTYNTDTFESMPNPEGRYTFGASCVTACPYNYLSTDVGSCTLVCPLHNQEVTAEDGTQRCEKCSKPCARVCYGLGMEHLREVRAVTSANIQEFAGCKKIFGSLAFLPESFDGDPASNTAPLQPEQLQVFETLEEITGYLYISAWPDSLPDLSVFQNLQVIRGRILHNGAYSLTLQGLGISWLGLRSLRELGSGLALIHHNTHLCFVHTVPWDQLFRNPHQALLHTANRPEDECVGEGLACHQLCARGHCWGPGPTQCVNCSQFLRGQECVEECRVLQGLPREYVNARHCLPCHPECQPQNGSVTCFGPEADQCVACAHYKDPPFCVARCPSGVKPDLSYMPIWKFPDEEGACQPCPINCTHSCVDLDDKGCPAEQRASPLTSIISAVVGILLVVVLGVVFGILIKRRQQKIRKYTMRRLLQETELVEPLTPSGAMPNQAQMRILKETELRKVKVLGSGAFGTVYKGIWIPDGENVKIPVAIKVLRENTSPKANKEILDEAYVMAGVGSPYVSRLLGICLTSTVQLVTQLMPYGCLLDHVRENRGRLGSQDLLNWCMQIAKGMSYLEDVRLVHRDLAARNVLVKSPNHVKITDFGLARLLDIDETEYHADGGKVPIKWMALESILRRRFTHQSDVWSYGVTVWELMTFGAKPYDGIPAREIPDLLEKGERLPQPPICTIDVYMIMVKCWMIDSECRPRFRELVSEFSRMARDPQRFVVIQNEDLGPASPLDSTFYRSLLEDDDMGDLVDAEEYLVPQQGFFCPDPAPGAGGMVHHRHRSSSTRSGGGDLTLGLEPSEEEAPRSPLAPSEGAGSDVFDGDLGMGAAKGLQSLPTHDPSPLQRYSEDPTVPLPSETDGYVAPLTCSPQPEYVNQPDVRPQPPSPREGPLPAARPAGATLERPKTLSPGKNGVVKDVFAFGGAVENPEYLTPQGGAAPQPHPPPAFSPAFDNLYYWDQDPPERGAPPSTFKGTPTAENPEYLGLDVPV
Chain of Pantothenate synthetase (Mycobacterium tuberculosis (strain ATCC 25618 / H37Rv)) (P9WIL5 whole entry, looked up): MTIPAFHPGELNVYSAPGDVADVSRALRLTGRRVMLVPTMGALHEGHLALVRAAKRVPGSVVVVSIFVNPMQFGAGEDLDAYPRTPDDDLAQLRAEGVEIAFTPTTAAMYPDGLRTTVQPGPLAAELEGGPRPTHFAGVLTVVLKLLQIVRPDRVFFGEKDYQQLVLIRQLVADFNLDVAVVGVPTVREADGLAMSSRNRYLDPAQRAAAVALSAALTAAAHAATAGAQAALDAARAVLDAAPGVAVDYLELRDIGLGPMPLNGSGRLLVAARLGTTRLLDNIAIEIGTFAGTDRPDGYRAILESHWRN

For the compound `CCOC(=O)C(O)(c1ccc(N(CC)C(=O)OC)cc1)C(F)(F)F` (centres undefined), the inhibition in [1] is 0% (inactive); in assay [8], -5.53% (inactive); in assay [9], 5.74% (inactive). Besides, the viability in [2] was 99.5%; in [4], 99.5% (inactive); in assay [5], 110% (inactive); in assay [6], 109% (inactive); in [7] (setting [10]), 88.3%; in [7] (setting [11]), 109%. In addition, the Her2 level in [3] is 105% (inactive). In addition, in assay [7] (H69AR cells + 2 uM doxorubicin), the differential viability (reversal) is 20.5% (inactive).

Consider `Cc1ccc(C)c(C2(O)CC(C)N(C)CC2C)c1` (centres undefined), for which the inhibition in assay [1] is 0% (inactive); in assay [8], -1.32% (inactive); in [9], -2.7% (inactive). Moreover, the viability is 110% in [2]; 110% (inactive) in assay [4]; 94.9% (inactive) in assay [5]; 102% (inactive) in assay [6]; 91.7% in assay [7] (setting [10]); 102% in assay [7] (setting [11]). For the same compound, in [3], the Her2 level is 103% (inactive). Besides, the differential viability (reversal) in assay [7] (H69AR cells + 2 uM doxorubicin) was 10.4% (inactive).

As for `Nc1ccc(C2(c3ccc(N)cc3)CN3CCC2CC3)cc1`, the inhibition was 0% (inactive) in assay [1], -5.75% (inactive) in assay [8] and 0% (inactive) in assay [9]. Further, the viability was 120% in [2]; 120% (inactive) in assay [4]; 85.5% (inactive) in assay [5]; 106% (inactive) in assay [6]; 100% in assay [7] (setting [10]); 106% in assay [7] (setting [11]). In assay [3], the Her2 level was 88% (inactive). In addition, in assay [7] (H69AR cells + 2 uM doxorubicin), the differential viability (reversal) is 6.37% (inactive).

In the case of `COc1cc(/C=N/n2cnnc2)ccc1OC(=O)N(C)C`, the inhibition is 6% (inactive) in assay [1], -4.21% (inactive) in [8] and -2.06% (inactive) in assay [9]. Further, the viability in assay [2] was 97%; in assay [4], 97% (inactive); in assay [5] it was 99.5% (inactive); in [6] it was 102% (inactive); in assay [7] (setting [10]) it was 92.7%; in assay [7] (setting [11]) it was 102%. Also, the Her2 level in assay [3] was 96.5% (inactive). The differential viability (reversal) in [7] (H69AR cells + 2 uM doxorubicin) is 9.57% (inactive).

Regarding `O=c1c2ccccc2nc(CSc2ncnc3nc[nH]c23)n1-c1ccccc1`, the inhibition in assay [1] was 0% (inactive); in [8], -1.92% (inactive); in assay [9] it was -10.5% (inactive). Also, the viability in [2] is 96%; in [4], 96% (inactive); in [5], 87.6% (inactive); in [6] it was 80.9% (inactive); in [7] (setting [10]), 89.6%; in assay [7] (setting [11]), 80.9%. Also, the Her2 level in assay [3] was 97.5% (inactive). The differential viability (reversal) in assay [7] (H69AR cells + 2 uM doxorubicin) is -8.74% (inactive).

Regarding `CC(C)C(=O)N1CCN(CCN=Cc2c(O)n(C)c(=O)n(C)c2=O)CC1`, the inhibition in assay [1] is 3% (inactive); in assay [8] it was -5.39% (inactive); in assay [9] it was -1.48% (inactive). Moreover, the viability in [2] is 100%; in assay [4], 100% (inactive); in [5], 122% (inactive); in assay [6], 96.5% (inactive); in assay [7] (setting [10]), 96.7%; in assay [7] (setting [11]), 96.5%. Besides, the Her2 level in assay [3] was 116% (inactive). Also, the differential viability (reversal) in assay [7] (H69AR cells + 2 uM doxorubicin) was -0.17% (inactive).

For the compound `NCCc1ccc(O)cc1`, the figures for the inhibition in assay [1], in assay [8] and in assay [9] were 0% (inactive), -5% (inactive) and -21.1% (inactive), respectively. Besides, the viability in assay [2] was 112%; in assay [4], 112% (inactive); in assay [5], 103% (inactive); in assay [6], 96.2% (inactive); in assay [7] (setting [10]) it was 92.1%; in assay [7] (setting [11]), 96.2%. The Her2 level in [3] is 112% (inactive). In addition, the differential viability (reversal) in assay [7] (H69AR cells + 2 uM doxorubicin) is 4.17% (inactive).

Turning to `CCN1c2nc3ccccn3c(=O)c2CC2(C(=O)N(C)C(=O)N(C)C2=O)C1C` (centres undefined), the inhibition in assay [1] was 0% (inactive); in assay [8], -9.18% (inactive); in assay [9], 2.9% (inactive). In addition, the viability in assay [4] was 119% (inactive); in [5], 104% (inactive); in assay [6], 96% (inactive); in assay [7] (setting [10]), 90%; in assay [7] (setting [11]) it was 96%. For the same compound, the differential viability (reversal) in assay [7] (H69AR cells + 2 uM doxorubicin) is 5.97% (inactive).

In the case of `O=c1[nH]c(=O)n(Cc2ccccc2)c(O)c1C=NCCCO`, the inhibition is 8% (inactive) in [1], -6.13% (inactive) in assay [8] and -0.65% (inactive) in assay [9]. Further, the viability is 100% in assay [2]; 100% (inactive) in assay [4]; 94.1% (inactive) in assay [5]; 117% (inactive) in [6]; 89.9% in assay [7] (setting [10]); 117% in assay [7] (setting [11]). Also, the Her2 level in [3] was 96.5% (inactive). Besides, in assay [7] (H69AR cells + 2 uM doxorubicin), the differential viability (reversal) was 27.1% (inactive).

For the compound `Cn1c(C(=O)N2CCC3(CC2)OCCO3)cc2c(=O)n(C)c3ccccc3c21`, the values for the inhibition in assay [1], in [8] and in [9] were 0% (inactive), -3.82% (inactive) and -5.45% (inactive), respectively. In addition, the viability in assay [2] was 108%; in assay [4], 108% (inactive); in assay [5], 80.2% (inactive); in [6], 80.6% (inactive); in [7] (setting [10]), 86.4%; in [7] (setting [11]), 80.6%. Moreover, the Her2 level in [3] is 82.5% (inactive). The differential viability (reversal) in assay [7] (H69AR cells + 2 uM doxorubicin) is -5.79% (inactive).

As for `COc1ccc(CC2C(=O)NC(=O)NC2=O)c(OC)c1`, the inhibition was 2% (inactive) in [1], 2.8% (inactive) in assay [8] and -1.75% (inactive) in assay [9]. The viability in assay [2] is 96.5%; in assay [4] it was 96.5% (inactive); in assay [5] it was 114% (inactive); in [6], 106% (inactive); in assay [7] (setting [10]) it was 101%; in assay [7] (setting [11]) it was 106%. The Her2 level in assay [3] is 113% (inactive). The differential viability (reversal) in assay [7] (H69AR cells + 2 uM doxorubicin) is 4.86% (inactive).

For `C[N+]1(C)CCN(c2ccccc2)CC1`, the inhibition is 8% (inactive) in assay [1], -1.69% (inactive) in assay [8] and 0.5% (inactive) in assay [9]. Moreover, the viability in assay [4] is 118% (inactive); in [5] it was 95.8% (inactive); in assay [6] it was 84.9% (inactive); in assay [7] (setting [10]), 97%; in [7] (setting [11]), 84.9%. In assay [7] (H69AR cells + 2 uM doxorubicin), the differential viability (reversal) is -12.1% (inactive).

With `CCNc1ccc(P(=S)(N(C)C)N(C)C)cc1`, the results for the inhibition in assay [1], in assay [8] and in assay [9] were 1% (inactive), -7.92% (inactive) and -4.6% (inactive), respectively. Moreover, the viability is 91% in assay [2]; 91% (inactive) in assay [4]; 115% (inactive) in [5]; 88.2% (inactive) in assay [6]; 105% in [7] (setting [10]); 88.2% in assay [7] (setting [11]). Moreover, in assay [3], the Her2 level is 93% (inactive). The differential viability (reversal) in assay [7] (H69AR cells + 2 uM doxorubicin) is -16.7% (inactive).
